Experimental data of several laboratories.
Lines come from different studies, so protocols differ.
Matrix: Caco-2

SMILES | conditions | measurement | value
N=c1c2c(-c3ccccc3)c(-c3ccccc3)n(Cc3ccccc3)c2ncn1[C@H]1CC[C@H](O)CC1 | 3 µM, 2 h, pH 7.4 | Papp A→B | 0.2 ×10⁻⁶ cm/s
O=C(CCCN1CCC2(CC1)C(=O)NCN2c1ccccc1)N(CC1CCCCC1)c1ccccc1 |  | Papp B→A | 6.8 ×10⁻⁶ cm/s
C[C@H]1O[C@@H](O[C@H]2[C@@H](O)C[C@H](O[C@H]3[C@@H](O)C[C@H](O[C@H]4CC[C@@]5(C)[C@H](CC[C@@H]6[C@@H]5C[C@@H](O)[C@]5(C)[C@@H](C7=CC(=O)OC7)CC[C@]65O)C4)O[C@@H]3C)O[C@@H]2C)C[C@H](O)[C@@H]1O | 10 µM, 1 h, pH 7.4 | Papp A→B | 4.28 ×10⁻⁶ cm/s
CC[C@@]1(O)C(=O)OCc2c1cc1n(c2=O)Cc2cc3ccccc3nc2-1 | 100 µM, 105 min | Papp A→B | 36 ×10⁻⁶ cm/s
C[C@]12C[C@@H](O)[C@H]3[C@@H](CC[C@]4(O)C[C@@H](O)C[C@@H](O)[C@]34CO)[C@@]1(O)CC[C@@H]2c1cn(Cc2ccccc2)nn1 | 1 h, pH 6.5 | Papp A→B | 0.19 ×10⁻⁶ cm/s
COc1cc2c(c(OC)c1OC)-c1ccc(OC)c(=O)cc1[C@@H](NC(C)=O)CC2 |  | Papp A→B | 0.2 ×10⁻⁶ cm/s
C/N=c1\nc(-c2ccccc2)n(-c2ccccc2)s1 | 20 µM, 95 min | Papp A→B | 38.9 ×10⁻⁶ cm/s
COc1ccc2c(c1)[C@]13CCCC[C@@H]1[C@H](C2)N(C)CC3 | 10 µM, pH 6.5 | Papp A→B | 34.9 ×10⁻⁶ cm/s
